The source made the active and inactive calls. The rule behind the calls is not given here.
Tests used:
HT-22 [1] = test: Cytotoxicity against mouse HT22 cells up to 100 uM after 24 hrs by LDH-release assay; type: cell-based; conditions: ht-22, 24 h
Summary of the method: (§1)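 HT22 cells exposed to compound alone, without glutamate (cytotoxicity tested up to 100 µM). Cell injury is read as lactate dehydrogenase released into the culture medium, measured with a cytotoxicity detection kit. LDH from control cultures is set at 100%.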

HT-22 [2] = test: Neuroprotective activity against glutamate-induced neuronal cell death in mouse HT22 cells at 25 to 50 uM after 24 hrs by LDH-release assay relative to control; type: functional
Summary of the method: (§2)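 HT22 cells exposed to 10 mM glutamate together with compound at 25 or 50 µM for 24 h. Cell death read as LDH released into the culture medium (cytotoxicity detection kit). Control is LDH release from cells incubated without glutamate, set at 100%.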

HT-22 [3] = test: Neuroprotective activity against glutamate-induced neuronal cell death in mouse HT22 cells after 24 hrs by LDH-release assay; type: functional, cell-based; conditions: HT-22, 24 h
Summary of the method: (§3)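 HT22 cells co-incubated 24 h with 10 mM glutamate plus compound at 0, 1.0, 2.5, 5.0, 10 or 25 µM. Cell death is read as LDH released into the medium. Control-culture LDH is set at 100%. IC50 values were estimated from this low-dose series; for some compounds, approximate IC50s were corrected by subtracting suppression of basal, glutamate-independent death.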

HT-22 [4] = test: Neuroprotective activity against glutamate-induced neuronal cell death in mouse HT22 cells at 1 to 25 uM after 24 hrs by LDH-release assay relative to control; type: functional, cell-based; summary of the method: as §3
HT-22 [5] = test: Cytotoxicity against mouse HT22 cells after 24 hrs in absence of glutamate by LDH-release assay relative to control; type: ADME, cell-based; conditions: ht-22, 24 h; summary of the method: as §1
HT-22 [6] = test: Neuroprotective activity against glutamate-induced neuronal cell death in mouse HT22 cells at 1 to 10 uM after 24 hrs by LDH-release assay relative to control; type: functional, cell-based; summary of the method: as §3
HT-22 [7] = test: Neuroprotective activity against glutamate-induced neuronal cell death in mouse HT22 cells at 2.5 to 10 uM after 24 hrs by LDH-release assay relative to control; type: functional, cell-based; summary of the method: as §3
HT-22 [8] = test: Neuroprotective activity against glutamate-induced neuronal cell death in mouse HT22 cells at 2.5 to 5 uM after 24 hrs by LDH-release assay relative to control; type: functional, cell-based; summary of the method: as §3
HT-22 [9] = test: Neuroprotective activity against glutamate-induced neuronal cell death in mouse HT22 cells at 25 uM after 24 hrs by LDH-release assay relative to control; type: functional; summary of the method: as §2
HT-22 [10] = test: Neuroprotective activity against glutamate-induced neuronal cell death in mouse HT22 cells at 50 uM after 24 hrs by LDH-release assay relative to control; type: functional, cell-based
Summary of the method: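 HT22 cells treated 24 h with 10 mM glutamate and compound at 0, 25 or 50 µM. Cell death is read as lactate dehydrogenase released into the culture medium, measured with a cytotoxicity detection kit. LDH of control cultures is set at 100%.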

| Compound | Activity (HT-22 [1]) | Activity (HT-22 [2]) | further results |
| --- | --- | --- | --- |
| COc1ccc2c(c1)C1(CCN(c3ccccc3)CC1)C(=O)N2 | Non-Toxic | inactive |  |
| CN(C)c1ccc(CC2C(=O)Nc3ccccc32)cc1 (racemic) | Non-Toxic | Active | IC50 (HT-22 [3]): 7.1 µM; Activity (HT-22 [4]): Active |
| CCN(CC)c1ccc(CCCC2C(=O)Nc3ccccc32)cc1 (racemic) | Non-Toxic | >100% | Activity (HT-22 [5]): Non-Toxic |
| COc1ccc2c(c1)C(C)(CCCc1ccc(N(C)C)cc1)C(=O)N2 (racemic) [listing 1 of 2 here] | Non-Toxic |  |  |
| CN(Cc1ccccc1)c1ccc(CCCC2(C)C(=O)Nc3ccccc32)cc1 (racemic) | Non-Toxic | Active |  |
| COc1ccc2c(c1)C(C)(CCCc1ccc(N(C)C)cc1)C(=O)N2CC(=O)O (racemic) | Non-Toxic | inactive |  |
| COc1ccc2c(c1)C(C)(CCCc1ccc(N(C)C)cc1)C(=O)N2 (stereo in doubt; 8b) |  | Active |  |
| CN(C)c1ccc(CCCC2(C)C(=O)Nc3ccc(F)cc32)cc1 (racemic) | Non-Toxic | >100% | Activity (HT-22 [6]): Active; IC50 (HT-22 [3]): 1.2 µM; Activity (HT-22 [5]): Non-Toxic |
| CN(C)c1ccc(C(=O)NCCC2C(=O)Nc3ccccc32)cc1 (racemic) | Non-Toxic | inactive |  |
| CN(C)c1ccc(CCCC2C(=O)Nc3ccc(C(F)(F)F)cc32)cc1 (centres undefined) | Non-Toxic |  |  |
| CN(C)CCCCCCCC1(C)C(=O)Nc2ccccc21 (centres undefined) | Non-Toxic | inactive |  |
| COc1ccc2c(c1)C(C)(CCCc1ccc(N(C)C)cc1)C(=O)N2 (stereo in doubt; 8a) |  | Active |  |
| CN(C)c1ccc(CCCC2C(=O)Nc3ccccc32)cc1 (racemic) | Non-Toxic | Active | Activity (HT-22 [7]): Active; IC50 (HT-22 [3]): 5.5 µM |
| COc1ccc2c(c1)C(C)(CCCc1ccc(N(C)C)cc1)C(=O)N2 (racemic) [listing 2 of 2 here] |  | Active |  |
| CN(C)c1ccc(CCCC2(C)C(=O)Nc3ccccc32)cc1 (racemic) | Non-Toxic | >100% | Activity (HT-22 [5]): Non-Toxic |
| COc1ccc(N2C(=O)C(C)(CCCc3ccc(N(C)C)cc3)c3ccccc32)cc1 (centres undefined) | Non-Toxic |  |  |
| COc1ccc2c(c1)C(C)(CCCc1ccc(N(C)C)cc1)C(=O)N2CC(=O)N(C)C (centres undefined) | Non-Toxic |  |  |
| CN(C)c1ccc(CCCC2C(=O)N(C)c3ccccc32)cc1 (racemic) | Non-Toxic | >100% | Activity (HT-22 [5]): Non-Toxic |
| COc1ccc2c(c1)C(C)(CCOc1ccc(N(C)C)cc1)C(=O)N2 (racemic) | Non-Toxic | Active |  |
| CN(C)c1cccc(CCCC2C(=O)Nc3ccccc32)c1 (racemic) | Non-Toxic | >100% | Activity (HT-22 [5]): Non-Toxic |
| CN(C)c1ccc(CCCC2(C)C(=O)Nc3ccc(O)cc32)cc1 (racemic) | Non-Toxic | >100% | Activity (HT-22 [8]): Active; IC50 (HT-22 [3]): 1.9 µM; Activity (HT-22 [5]): Non-Toxic |
| CN(C)c1ccc(CCCCC2C(=O)Nc3ccccc32)cc1 (racemic) | Non-Toxic | Active |  |
| COCCOc1ccc2c(c1)C(C)(CCCc1ccc(N(C)C)cc1)C(=O)N2 (centres undefined) | Non-Toxic |  |  |
| O=C1O[C@H]([C@@H](O)CO)C(O)=C1O [ASCORBIC ACID] |  |  | Activity (HT-22 [9]): 50% |
| CN(C)c1ccc(C(C)(C)CC2C(=O)Nc3ccccc32)cc1 (racemic) | Non-Toxic |  |  |
| CN(C)c1ccc(CCC2C(=O)Nc3ccccc32)cc1 (racemic) | Non-Toxic |  | Activity (HT-22 [9]): inactive; Activity (HT-22 [10]): Active |
| CN(CCCCCC1C(=O)Nc2ccccc21)c1ccccc1 (racemic) | Non-Toxic | Active |  |

Reference: ChEMBL document CHEMBL4043176, “Synthesis of 3-[4-(dimethylamino)phenyl]alkyl-2-oxindole derivatives and their effects on neuronal cell death” (Bioorg Med Chem Lett, 2017)
